# From PMC10213863 (Cell Reports Medicine, 2023)
# Like-named read-outs stand apart in the source and are kept apart here.
# Experiments:
# [1] = system: SLE immune-complex-driven IFN-α response in PBMCs; experiment: IFN-α release from PBMCs stimulated with SLE patient sera immune complexes; format: cell-based, human
# [2] = system: immune-complex stimulated ISG panel in PBMCs; experiment: Five-gene ISG panel in PBMCs stimulated with SLE immune complexes; format: cell-based, human; conditions: HCQ 1 μM
# Outline: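 PBMCs were pre-treated 30 min with test compound, HCQ or 0.1% DMSO, then stimulated 20 h with SLE serum pre-complexed with U-937 necrotic extract. RNA was extracted and ISGs quantified by qRT-PCR with the 2−ΔΔCt method against 18S rRNA, using biological replicates. Global ISG induction was derived by normalizing each ISG's relative induction to 100%.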
# [3] = system: ssRNA driven IFN transcripts in human PBMCs; experiment: ISG expression in human PBMCs stimulated with ssRNA; format: cell-based; conditions: HCQ vs MHV370
# Outline: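 PBMCs were pre-incubated 30 min with test compound or HCQ, then stimulated with ssRNA at doses from earlier work. RNA was extracted, and ISG transcripts were quantified by qRT-PCR with the 2−ΔΔCt method against 18S rRNA, using biological replicates. Each ISG's induction was normalized to 100% to give a panel signature.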
# [4] = system: IFN-α accelerated NZB/W F1 model; conditions: cited from earlier work
# SLE patients [5] = conditions: cited from earlier work
# SLE patients [6] = conditions: BLISS trial, cited from earlier work
molecule,measurement,setting,value
"CCN(CCO)CCCC(C)Nc1ccnc2cc(Cl)ccc12 (stereo not drawn) [HCQ, hydroxychloroquine, reference compound]",inhibition of immune-complex-driven IFN-α responses by serum category,"[1]; HCQ 1 μM (matched steady-state blood exposure of SLE patients), PBMCs",strongest inhibition of IFN-α responses elicited by dsDNA immune complexes
same,"fold lower potency than MHV370, immune-complex-induced IFN-α",[1]; HCQ vs MHV370,"approximately 1,000 fold"
same,expression of a five-panel ISG signature,[2],only mildly effective
same,fold less potent antagonist of ISG expression than MHV370,[3],"3,300 fold"
N#Cc1ccc(N2C[C@H](N)C[C@H](C(F)(F)F)C2)c2cccnc12 [M5049],efficacy in IFN-α accelerated NZB/W F1 model,[4],showed efficacy
anifrolumab: antibody drug which interferes with type I IFN signaling,herpes virus infections in treated patients,SLE patients [5],increased
same,predefined endpoint in phase 3 studies,SLE patients [5]; one of two phase 3 studies,failed to reach its predefined endpoint
belimumab: antibody drug which interferes with B cell expansion,SRI (SLE responder index) response rate above placebo,SLE patients [6]; 1 mg/kg,7%
same,SRI (SLE responder index) response rate above placebo,SLE patients [6]; 10 mg/kg,14%
